# Laboratory results from ChEMBL document CHEMBL1255417, “Correlation between in vitro activity of posaconazole and in vivo efficacy against Rhizopus oryzae infection in mice” (Antimicrob Agents Chemother, 2010).
# Calls of active or inactive are those of the source. The calls are words filed in the database; no cut-off is given here.
# Key:
# Rhizopus arrhizus [1] = assay: Antifungal activity against drug-susceptible Rhizopus oryzae UTHSC 05-3580 after 24 to 48 hrs; assay type: functional
# How it was run: (§1)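 Minimum fungicidal concentration taken from the broth microdilution plates. From each well with complete inhibition (optically clear), 20 ul is plated on potato dextrose agar. Plates are incubated at 35°C for 24 to 48 h. The MFC is the lowest drug concentration giving no growth.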
# Rhizopus arrhizus [2] = assay: Antifungal activity against drug-susceptible Rhizopus oryzae UTHSC 02-2882 after 24 to 48 hrs; assay type: functional
# Rhizopus arrhizus [3] = assay: Antifungal activity against drug-susceptible Rhizopus oryzae UTHSC 03-112 at 5 ug by disk diffusion assay; assay type: functional; settings: read-out: DIZ
# How it was run: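 Neo-Sensitabs tablet diffusion on Mueller-Hinton agar, following the guidelines for molds. Tablets were 9 mm in diameter and held 5 µg of drug. The read-out was inhibition zone diameter in mm.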
# Rhizopus arrhizus [4] = assay: Antifungal activity against drug-susceptible Rhizopus oryzae UTHSC 06-2457 at 5 ug by disk diffusion assay; assay type: functional; settings: read-out: DIZ
# How it was run: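 Neo-Sensitabs tablet diffusion on Mueller-Hinton agar, run per the mould guidelines. Tablets are 9 mm in diameter and carry 5 ug posaconazole. The read-out is the inhibition zone diameter in mm.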
# Rhizopus arrhizus [5] = assay: Antifungal activity against drug-susceptible Rhizopus oryzae UTHSC 03-2970 by broth microdilution method; assay type: functional
# How it was run: (§2)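 Broth microdilution MIC in µg/ml, run per the CLSI (formerly NCCLS) guideline for filamentous fungi, M38-A2.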
# Rhizopus arrhizus [6] = assay: Antifungal activity against drug-susceptible Rhizopus oryzae infected in OF1 mouse assessed as mouse survival at 30 mg/kg, po bid treated 24 hrs after fungal infection; assay type: functional
# Rhizopus arrhizus [7] = assay: Antifungal activity against drug-susceptible Rhizopus oryzae UTHSC 03-1826 by broth microdilution method; assay type: functional; how it was run: as §2
# Rhizopus arrhizus [8] = assay: Antifungal activity against drug-susceptible Rhizopus oryzae UTHSC 03-112 after 24 to 48 hrs; assay type: functional
# Rhizopus arrhizus [9] = assay: Antifungal activity against drug-susceptible Rhizopus oryzae UTHSC 06-434 after 24 to 48 hrs; assay type: functional; how it was run: as §1
# Rhizopus arrhizus [10] = assay: Antifungal activity against drug-susceptible Rhizopus oryzae UTHSC 03-1826 after 24 to 48 hrs; assay type: functional
# Serum = assay: Drug level in human serum at 400 mg, po bid; assay type: ADME, organism-based; settings: in vivo
# Rhizopus arrhizus [11] = assay: Antifungal activity against drug-susceptible Rhizopus oryzae UTHSC 05-2975 after 24 to 48 hrs; assay type: functional
# How it was run: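 Minimum fungicidal concentration: 20 µl from each microdilution well showing complete inhibition (optically clear) plated on potato dextrose agar, incubated 35°C for 24 to 48 h; MFC taken as lowest drug concentration giving no growth.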
# Rhizopus arrhizus [12] = assay: Antifungal activity against drug-susceptible Rhizopus oryzae UTHSC 06-4152 by broth microdilution method; assay type: functional
# How it was run: (§3)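 Posaconazole MIC in ug/ml, determined by broth microdilution following the CLSI guidelines for moulds (M38-A2).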
# Rhizopus arrhizus [13] = assay: Antifungal activity against drug-susceptible Rhizopus oryzae UTHSC 03-299 at 5 ug by disk diffusion assay; assay type: functional; settings: read-out: DIZ
# How it was run: (§4)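 Neo-Sensitabs tablet diffusion on Mueller-Hinton agar, following guidelines for molds; 9 mm tablets containing 5 µg posaconazole; inhibition zone diameter measured in mm; zone breakpoints applied at 24 h.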
# Rhizopus arrhizus [14] = assay: Antifungal activity against drug-intermediate Rhizopus oryzae UTHSC 05-114 by broth microdilution method; assay type: functional; how it was run: as §2
# Rhizopus arrhizus [15] = assay: Antifungal activity against drug-susceptible Rhizopus oryzae UTHSC 04-2459 at 5 ug by disk diffusion assay; assay type: functional; settings: read-out: DIZ; how it was run: as §4
# Rhizopus arrhizus [16] = assay: Antifungal activity against drug-susceptible Rhizopus oryzae UTHSC 06-2457 by broth microdilution method; assay type: functional; how it was run: as §3
# Rhizopus arrhizus [17] = assay: Antifungal activity against drug-susceptible Rhizopus oryzae UTHSC 02-2882 infected in OF1 mouse assessed as reduction in kidney fungal load at 10-30 mg/kg, po bid; assay type: functional, organism-based
# How it was run: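 Tissue burden in immunosuppressed male OF1 mice, using cyclophosphamide 200 mg/kg i.p. plus 5-fluorouracil 150 mg/kg i.v. on day −1. Mice received 2 × 10^4 CFU i.v. by tail vein, then oral gavage at 10, 20 or 30 mg/kg BID from 24 h post-challenge, with ceftazidime cover; untreated controls. Groups of 10 were killed on day 4. Kidneys and brains were homogenized in 2 ml saline, serially diluted 10-fold, plated on PDA and counted after 24 h at 35°C.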
# Rhizopus arrhizus [18] = assay: Antifungal activity against drug-susceptible Rhizopus oryzae UTHSC 05-1502 by broth microdilution method; assay type: functional
# How it was run: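 CLSI broth microdilution for filamentous fungi (M38-A2); MIC recorded in µg/ml against clinical isolates; breakpoints applied at 24 h.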
# Rhizopus arrhizus [19] = assay: Antifungal activity against drug-intermediate Rhizopus oryzae UTHSC 04-3109 by broth microdilution method; assay type: functional; how it was run: as §2
compound,measurement,setting,value
CC[C@@H]([C@H](C)O)n1ncn(-c2ccc(N3CCN(c4ccc(OC[C@@H]5CO[C@@](Cn6cncn6)(c6ccc(F)cc6F)C5)cc4)CC3)cc2)c1=O [POSACONAZOLE],MFC,Rhizopus arrhizus [1],1 µg/mL
same,MFC,Rhizopus arrhizus [2],0.5 µg/mL
same,zone of inhibition at 5 µg/disc,Rhizopus arrhizus [3],20 mm
same,zone of inhibition at 5 µg/disc,Rhizopus arrhizus [4],14 mm
same,MIC,Rhizopus arrhizus [5],1 µg/mL
same,Activity,Rhizopus arrhizus [6],30%
same,MIC,Rhizopus arrhizus [7],0.5 µg/mL
same,MFC,Rhizopus arrhizus [8],1 µg/mL
same,MFC,Rhizopus arrhizus [9],1 µg/mL
same,MFC,Rhizopus arrhizus [10],0.5 µg/mL
same,Drug uptake,Serum,< 1 µg/mL
same,MFC,Rhizopus arrhizus [11],2 µg/mL
same,MIC,Rhizopus arrhizus [12],0.25 µg/mL
same,zone of inhibition at 5 µg/disc,Rhizopus arrhizus [13],15 mm
same,MIC,Rhizopus arrhizus [14],2 µg/mL
same,zone of inhibition at 5 µg/disc,Rhizopus arrhizus [15],18 mm
same,MIC,Rhizopus arrhizus [16],1 µg/mL
same,Activity,Rhizopus arrhizus [17],Active
same,MIC,Rhizopus arrhizus [18],0.5 µg/mL
same,MIC,Rhizopus arrhizus [19],2 µg/mL
